Screening results: PubChem BioAssay, several laboratories
KLF5 inhibitor = kruppel-like factor 5 inhibition; DLD-1 KLF5 promoter-luciferase reporter, luminescence; actives 0.23% (n = 290,000); inhibition, % at 5 µM;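 active means inhibition above a per-plate limit of that plate's mean compound inhibition plus 3 SD, cut at about 60% in these data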;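 further: higher means less KLF5 promoter-driven luciferase light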
MT stabilizer = microtubule stabilization, imaging screen; HeLa tubulin immunostaining HCS, 24 h; share of cells brighter than vehicle mean+2SD; % tubulin-high responders, % at 10 µM; actives 0.83% (n = 200,000); AID 2205;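 active means plate Z-score above 3 for both tubulin-high and condensed-nucleus cell shares, with cell loss under 80%, at 10 µM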;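 further: anti alpha tubulin signal scored within the nucleus-defined area of each cell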
IEC-6 tox = kills IEC-6 intestinal cells in KLF5 counter-screen | AID 1825 | actives 0.78% (n = 290,000) | IEC-6 cytotoxicity, luminescence viability | inhibition, % at 5 µM; in the data active means inhibition above about 22%
Ba/F3 V617F tox = reduce viability of Ba/F3 cells dependent on JAK2V617F; inhibition, % at 5.6 µM; Ba/F3 EpoR-JAK2V617F viability, ATP luminescence; actives 1.1% (n = 220,000); AID 1446;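 active means inhibition above the campaign mean plus 3 SD over all tested compounds, cut at about 24% in these data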;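 further: cytokine-independent growth of Ba/F3 cells driven by EpoR plus mutant JAK2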
b-catenin transl = modulators of beta-catenin nuclear translocation | HeLa beta-catenin nuclear translocation, immunofluorescence imaging | actives 0.3% (n = 190,000) | nuclear translocation activity, % at 5 µM;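 active means nuclear translocation activity above 50% at 5 µM, with a well cell count of 50 or more; inconclusive means wells under 50 cells across six images, flagged as toxic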;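 further: per-cell ratio of nuclear to cytoplasmic median beta-catenin stain intensity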
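Assay system: human HeLa cells, native beta-catenin; doses: 5 µM primary, 0.02–20 µM confirmation; incubation: compound treatment 24 h, 37°C, 5% CO2; technique: fluorescence imaging of beta-catenin antibody stain plus DAPI; measure: % activation, nuclear-to-cytoplasmic median beta-catenin signal ratio per cell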
BaF3 parental = counter-screen for JAK2V617F inhibitors: parental Ba/F3 viability inhibitors; CellTiter-Glo ATP luminescence; inhibition, % at 5.6 µM; actives 1.1% (n = 220,000);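 active means inhibition above a per-campaign cutoff, the mean inhibition of all tested compounds plus 3 SD, cut at about 27% in these data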
Numbers stand for hits; 0 = inactive; ? = inconclusive; - = no result shown. Sampled rows, rich in hits. Any-hit rate of the full collection: about 2.1%.

SMILES | KLF5 inhibitor | MT stabilizer | IEC-6 tox | Ba/F3 V617F tox | b-catenin transl | BaF3 parental
CCC(=O)Nc1ccc(NC(=S)Nc2ccccc2)cc1 | 0 | 0 | 0 | 0 | 0 | 58
CCCCCn1c2c(c(=N)c3ccccc31)CCC2 | 0 | - | 0 | 89.5 | 0 | 69.2
COc1ccc(C(C[N+](=O)[O-])c2c(-c3ccccc3)cc3ccccn23)cc1 (centres undefined) | 0 | 29 | 0 | 0 | 0 | 0
Cc1nc2c(C)cccc2cc1C(=O)N/N=C/c1cccc([N+](=O)[O-])c1 | 0 | 20.3 | 0 | 0 | 0 | 0
O=C(NCCOc1ccccc1Cl)C(=O)c1c[nH]c2ccccc12 | 0 | 0 | 0 | 0 | 0 | 0
COc1ccc(OC)c(NC(=O)c2cnc(Nc3ccccc3OC)c3ccccc23)c1 | 0 | 19 | 0 | 0 | 0 | 0
COc1cc(C2CC(=O)c3cnc(N4CCN(Cc5ccccc5)CC4)nc3C2)cc(OC)c1OC (centres undefined) | 0 | 43.1 | 0 | 0 | 83.1 | 0
Cc1ccc(C(=O)NCC(=O)OCC(=O)NCCc2ccccc2)s1 | 0 | 0 | 0 | 0 | 0 | 0
O=C(N/N=C/c1ccccn1)c1cc(C2CC2)nc2ccccc12 | 0 | - | 0 | - | - | -
CCn1c(C)c(P(c2ccccc2)c2ccccc2)[n+]2ccccc12 | 0 | 0 | 0 | 69 | 0 | 70
CC(=O)Nc1cc[n+](C(C)C(=O)c2ccc(Br)cc2)cc1 (centres undefined) | 0 | 0 | 0 | 40 | 0 | 37
COc1ccc(NC(=S)/N=C(\N)Nc2nc(C)c3ccc(C)cc3n2)cc1 | 0 | 0 | 0 | 0 | 0 | 43.4
Cc1ccc(S(=O)(=O)Nc2cccc3ncccc23)cc1 | 0 | - | 0 | 0 | 0 | 0
C#CC[N+]1(CC#Cc2cccc(C)c2)CCCCC1 | 0 | 0 | 0 | 76 | 0 | 67
COC(=O)c1nn(-c2ccc(OC)cc2)c(=O)cc1O | 0 | 0 | 0 | 0 | 0 | 0
CCCC[C@@H](CNC)NC[C@H](NCCCCC1CCCCC1)C(C)C | 0 | - | 0 | - | - | -
CC1(OC(=O)C2CCCC2)C(=O)C=C2C=C(c3ccsc3)N(CCCCO)C=C2C1=O (centres undefined) | - | - | - | - | 0 | -
O=C(CSc1cccc[n+]1[O-])c1cccs1 | 0 | 0 | 0 | 0 | 0 | 0
CN(C)S(=O)(=O)c1cc(NC(=O)COC(=O)C2CSC3(C)CCC(=O)N23)ccc1Cl (centres undefined) | 0 | 0 | 0 | 0 | 0 | 0
CC1CCCN(c2ccc([N+](=O)[O-])cc2C(=O)c2ccccc2)C1 (centres undefined) | 0 | 0 | 45.1 | 77.0 | 59.9 | 79.1
O=[N+]([O-])/C=C1\C=CC=CN1Cc1ccc(Cl)cc1 | 0 | - | 0 | - | - | -
Cc1nc(Nc2ccncc2)c2oc3ccccc3c2n1 | 0 | 0 | 0 | 0 | - | 0
O=C(Nc1ccc2c(c1)OCO2)c1ccc(NC2CC2)c([N+](=O)[O-])c1 | 0 | 28 | 0 | 0 | 0 | 0
O=C(Nc1ccccc1-c1nc2ccccc2o1)c1ccc2c(c1)OCCO2 | 0 | 15 | 0 | 0 | - | 0
COc1ccc(OC)c(Nc2nc(NCCCN(C)C)nc(N)c2[N+](=O)[O-])c1 | 0 | - | 0 | 58 | 0 | 50
SMILES | KLF5 inhibitor | MT stabilizer | IEC-6 tox | Ba/F3 V617F tox | b-catenin transl | BaF3 parental
COc1cc(NC(=S)NC(=O)c2ccccc2F)ccc1NC(=O)c1ccco1 | 0 | 15 | 0 | 0 | 0 | 0
CCOc1ccc(/C=C/C(O)=C2/C(=O)N(C)C3(C)CC2c2ccccc2O3)cc1OC (centres undefined) | 0 | 15 | 0 | 0 | 0 | 0
CCn1c(C)[n+](Cc2ccccc2)c2ccc(C(=O)OC)cc21 | 0 | 0 | 0 | 0 | 0 | 37
C(#Cc1ccccc1)C[N+]1(CC#Cc2ccccc2)CCCC1 | 0 | 0 | 0 | 87.0 | - | 71.0
CCOc1c(Br)cc(Br)cc1/C=C1\SC(N)=NC1=O | 0 | - | 0 | - | - | -
CCOc1ccccc1CN1CCN(Cc2ccc(C)o2)C(CCO)C1 (centres undefined) | 0 | 0 | 0 | 0 | 0 | 79.6
CCCCNC(=O)CCn1nc(-c2ccc(C)cc2)c2ccccc2c1=O | 0 | - | 0 | - | - | -
Cc1cc(C(=O)N/N=C/c2ccc(C)o2)c2ccccc2n1 | 0 | 15 | 0 | 0 | 0 | 0
S=C(Nc1ccccc1)N1CCCN1c1ccccc1 | 0 | - | 0 | 24 | 0 | 30
COc1ccc(NC2CCCN(C(=O)CCc3cn[nH]c3)C2)cc1 (centres undefined) | 0 | - | 0 | - | - | -
CNC(=S)N/N=C/c1cc(Br)c(OCc2ccncc2)c(OC)c1 | 0 | - | 0 | - | - | -
Cc1ccc(C(=O)Nc2cc3ccccc3oc2=O)cc1 | 0 | 33 | 0 | 0 | 84 | 0
O=C(Nc1ccc(Cl)cn1)c1ccc([N+](=O)[O-])o1 | 0 | 8.3 | 0 | 0 | 0 | 0
CCCCCCCOc1ccc(OC(=O)c2cccnc2)cc1 | 0 | 0 | 0 | 57.8 | 0 | 43.8
OC1(c2ccccc2)CN(c2ccccc2)C2=[N+]1CCS2 (centres undefined) | 0 | 0 | 0 | 34.8 | - | 36.6
Cc1cc(C)nc(N/N=C/C(Cl)=C/c2ccccc2)n1 | 0 | 0 | 0 | 0 | 0 | 0
CC1=CC(C)(C)Nc2ccc(OC(=O)C(C)N3C(=O)c4ccccc4C3=O)cc21 (centres undefined) | 0 | 0 | 0 | 0 | 0 | 80.3
Cc1ccc(-c2nn(-c3ccccc3)cc2NC(=O)CCl)cc1 | 0 | 0 | 0 | 0 | 0 | 0
O=C(CSc1nnc(Cn2nnc3ccccc32)o1)N(Cc1ccc(F)cc1)c1ccccc1 | 0 | 0 | 0 | 0 | 0 | 41
COCCCN=C1NN=C(c2cc(C)n(-c3ccccc3F)c2C)CS1 | 0 | 19.1 | 0 | 0 | 92.3 | 0
O=C(Nc1ccc(N2CCOCC2)cc1)C1(c2ccc(Cl)cc2)CCC1 | 0 | 9.9 | 0 | 0 | 0 | 0
Cc1ccc(C)c(N2CCN(S(=O)(=O)c3c(C)[nH]c(C)c3C(=O)N3CCCCC3)CC2)c1 | 0 | - | 0 | - | - | -
COc1ccc(-c2[nH]ncc2N=Nc2cc(C)cc(C)c2)cc1 | 0 | 16 | 0 | 0 | 0 | 0
O=C(CN(Cc1ccccc1)C(=O)CNS(=O)(=O)c1ccc(F)cc1)NCC1CCCO1 (centres undefined) | 0 | - | 0 | - | - | -
COCC1CCN(C(=O)C2CCC(=O)N(Cc3cccc(F)c3)C2)CC1 (centres undefined) | 0 | - | 0 | - | - | -
SMILES | KLF5 inhibitor | MT stabilizer | IEC-6 tox | Ba/F3 V617F tox | b-catenin transl | BaF3 parental
COc1ccc2oc(=O)c(-c3csc(Nc4ccc(O)cc4)n3)cc2c1 | 0 | 0 | 0 | 60 | 0 | 28
Cc1cccc(NCC(=O)c2c(N)n(C)c(=O)n(C)c2=O)c1C | 0 | 0 | 0 | 0 | 0 | 0
CCOC(=O)c1sc(N)c(C(=O)OC)c1C | 0 | 0 | 0 | 0 | 0 | 90.4
CC(C)N=c1scc(-c2ccco2)n1/N=C/c1ccc(O)c(O)c1 | 0 | 0 | 0 | 96 | 0 | 73
NC(=S)n1[nH]c(-c2ccc([N+](=O)[O-])cc2)c(N=Nc2ccccc2[N+](=O)[O-])c1=O | 0 | 0 | 0 | 0 | 0 | 46
CCSc1nc2sc3c(c2c(=O)n1-c1ccc(OC)cc1)CCN(C)C3 | 0 | - | 0 | 0 | 0 | 38
O=C(NNc1c2ccccc2nc2ccccc12)c1ccc(O)cc1O | 0 | 0 | 0 | 72.2 | 0 | 76.7
